Consider two compounds from paper PMC5828885 (The Journal of investigative dermatology, 2017).

What is called logP is the decadic logarithm of the partition coefficient of the neutral form, usually between octanol and water. The term logD denotes lipophilicity at a set pH, counting ionised and neutral species. Lower therefore signals a more hydrophilic compound.

For data set [1] the following is noted: ref Baik et al., 2013; cited from earlier work.
Data set [2] is described as follows: LogP and LogD determination, 1-octanol/phosphate buffer partitioning. The data set is classed as physicochemical. The gist of the method: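 Shake-flask partitioning in phosphate buffer pH 3/1-octanol 1:1 (v/v) at 25°C, thermostatted water bath, magnetic stirring for 24 h to equilibrate. Compound was introduced in organic solvent at maximum solubility. Both layers were assayed spectrophotometrically at 285nm against a standard curve. The apparent partition coefficient was converted to LogP and LogD (pH 7.4) by published equations.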

Data set [3] in a line: In vitro assay for HCl salt precipitation in simulated lysosomal conditions. The class given is physicochemical. Conditions: for Solubility behaviour in solution A (no chloride): compared with DMSO; for Precipitates by brightfield and Cy5 fluorescence microscopy in solution B: pH 4.5, 100mM chloride. The gist of the method: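 Lysosome-mimic buffers: 10mM sodium acetate pH 4.5 with 10mM CTAB (Solution A), plus 100mM NaCl (Solution B). A 7mM DMSO stock was added 1:100 into each buffer and shaken 2.5 h at varying speeds. Absorbance at 285nm was read against a buffer-plus-DMSO baseline; a decrease was taken as precipitation. Precipitate was imaged by brightfield and Cy5 fluorescence microscopy.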

Data set [4] relates to mice. The data set is classed as in vivo, mice (Balb/c and C57BL/6). The settings on record: 10mg/kg/day, 3-4 weeks; for Skin pigmentation (visual): mice, drug powder feed diet; for Skin pigmentation (OD values, 480nm and 535nm filters): mouse ears, n=3, p<0.01 vs untreated. The gist of the method: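 Balb/c and C57BL/6 mice, 4-5 weeks old, fed ad libitum a drug powder diet targeting an oral dose equivalent of 10mg/kg/day for 3-4 weeks; untreated mice as controls. Ears were photographed by phone camera through single-band bandpass filters (480, 535, 623nm), flash/HDR off, no editing filters. Reflectance was quantified by image analysis (drug powder n=7, untreated n=3); one-way ANOVA, Tukey's HSD.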

Data set [5] deals with mice. In words: Multi-parameter microscopic imaging of tissue cryosections for CLDIs. The settings on record: 10mg/kg/day, 3-4 weeks. The class given is in vivo, mice (Balb/c and C57BL/6). In short, it runs like this: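 Mice (4-5 weeks old) received a 10mg/kg/day-equivalent drug diet for 3-4 weeks, then were CO2-euthanized. Liver, spleen and ears were washed in cold PBS, embedded in OCT, frozen at -80°C and cryosectioned at 5 μm. Sections were imaged by brightfield, Cy5 fluorescence and LC-PolScope polarization (dichroism, 623nm-filtered illumination) and compared with untreated tissue.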

The test system of another data set is patients. Conditions: leprosy or MDR-TB patients; ref Maia et al., 2013, Tang et al., 2015; cited from earlier work.
The nature of data set [6]: Quantification of CFZ in tissues of treated mice. The class given is in vivo, mice (Balb/c and C57BL/6). The settings on record: 10mg/kg/day oral, 3-4 weeks. In short, it runs like this:
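4–5-week-old mice fed the test compound ad libitum in powdered chow; liver, spleen and ears (skin) harvested and rinsed in cold PBS. Tissue homogenized (sonication, or mechanical for ear) in RIPA with protease inhibitors, spun 15000 rpm, 4°C, 5 min. Supernatant extracted with xylenes, then 9M H2SO4 (each triplicate). A540−A750 against a 9M H2SO4 standard curve, normalized to organ weight.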

Where [7] appears, read: pH 4.5, 10 mM CTAB, 100mM chloride.

Structures are written as SMILES.

Regarding `CC(C)/N=c1\cc2n(-c3ccc(Cl)cc3)c3ccccc3nc-2cc1Nc1ccc(Cl)cc1` [CFZ, Clofazimine], in data set [1], the “Concentration found in adipose tissue” value is given as 0.74 mgCFZ/gFat. In data set [2] (1-octanol/phosphate buffer 1:1 (v/v), pH 3), this compound showed a log partition coefficient (logP) at 24 h of 7.66. In data set [2] (1-octanol/phosphate buffer, pH 7.4), this compound had a logD at 24 h of 5.76. In data set [3] (setting [7]), the “Decrease in absorbance (285nm) in solution B” value was 4 fold and the “Precipitation as hydrochloride salt in solution B” value was “precipitates out as hydrochloride salt”. The “Solubility behaviour in solution A (no chloride)” value in data set [3] (pH 4.5, 10 mM CTAB) is “remained soluble”. In addition, the “Precipitates by brightfield and Cy5 fluorescence microscopy in solution B” value in data set [3] was “precipitates as a HCl salt form”. For the same compound, in the data set with mice [4], the “Skin pigmentation (visual)” value is on record as “visually evident”; the “Skin pigmentation (OD values, 480nm and 535nm filters)” value is on record as “significantly higher than the untreated group”. Besides, in the data set on mice [5], the “CLDIs in skin sections” value was “did not contain CLDIs”. Besides, the “CLDIs in liver and spleen” value in the data set with mice [5] (brightfield, fluorescence, diattenuation) is given as “CLDIs were observed”. Besides, in the data set with patients, the “Patients with skin pigmentation” value was “more than 94%”. Also, in data set [6] (n=3, mean ± SD), the “Tissue concentration of the drug in skin” value was 0.16 ± 0.04 mg/g. For the same compound, in data set [6] (n=4, mean ± SD), the “Tissue concentration of the drug in liver” value was determined as 2.37 ± 0.62 mg/g and the “Tissue concentration of the drug in spleen” value was found to be 4.34 ± 0.41 mg/g.

As to `OCCN=c1cc2n(-c3ccc(Cl)cc3)c3ccccc3nc-2cc1Nc1ccc(Cl)cc1` [compound 568], in data set [2] (1-octanol/phosphate buffer pH 3, 25°C, 24 hours, mean, n=3), the LogP is reported as 6.69 ^2. In addition, in data set [2] (pH 7.4, from the apparent partition coefficient, 25°C, mean, n=3), the “LogD @ pH 7.4” value was 5.42 ^3. In data set [3] (setting [7]), the “Precipitation as hydrochloride salt in solution B” value is “remains in solution”. Moreover, the “Solubility behaviour in solution A (no chloride)” value in data set [3] (pH 4.5, 10 mM CTAB) is on record as “remained soluble”. Also, the “Precipitates by brightfield and Cy5 fluorescence microscopy in solution B” value in data set [3] is “no precipitates were observed”. Further, in the data set with mice [4], the “Skin pigmentation (visual)” value is recorded as “visually evident”; the “Skin pigmentation (OD values, 480nm and 535nm filters)” value was “identical level of pigmentation as CFZ treated mice”. Besides, the “CLDIs accumulation in all tissues” value in the data set on mice [5] (liver, spleen, skin) is “no evidence of CLDIs accumulation”.
